Results as given in PubChem BioAssay.
Inconclusive results are not listed.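 How the source made its calls, unless noted: active means cell viability at or below a set limit in both duplicate runs, the limit being the all-compound median minus 4 SD (cut at about 23% in these data, passing the limit was not always enough); inconclusive means no clear call, values can overlap the other calls; inactive means the rest.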

How the values were obtained:
[1] = S. cerevisiae growth inhibition in permissive medium (OD615), pilot counter-assay for S. cerevisiae lifespan shortening project, permissive growth control (AID 705;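 active means growth inhibition above 25% in both replicates, a cutoff set 3 SD above the mean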); conditions: OD615, 24 h, at 10 µM, active compounds read high
Method in brief: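 Material: engineered DeaD yeast; Compound: one dose 10 µM, DMSO 0.25% final; Detection: absorbance (optical density) at 615 nm; Buffer or medium: permissive raffinose/galactose medium; Timing: 24 h exposure, 30 °C.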

[2] = S. cerevisiae growth inhibition in restrictive medium, OD615, pilot screen, restrictive growth control, yeast lifespan reduction project (AID 706;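 active means growth inhibition above a set limit, 3 SD over mean compound inhibition, in both replicates, cut at about 43% in these data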;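 further: modified DeaD lifespan yeast strain shifted to restrictive glucose medium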); conditions: OD615, 48 h, at 10 µM, active compounds read high
Method in brief: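 Buffer or medium: restrictive glucose medium (CSMM-D); test system: modified S. cerevisiae; doses: single dose of 10 µM compound final, 0.25% DMSO; schedule: 48 h compound exposure at 30 °C; detection: absorbance (optical density) measured at 615 nm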

[3] = doxorubicin toxicity protection in MRP-1 cells – H69AR cells, CellTiter-Glo, duplicate, MRP-1 activator project, pilot screen (AID 807;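 active means viability increase at or above a cutoff of the median across tested compounds plus 3 SD, cut at about 8.5% in these data, passing the limit was not always enough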;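 further: compound pretreatment 18-22 h then 72 h combined with doxorubicin; 0% = doxorubicin alone and 100% = vehicle without doxorubicin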); conditions: H69AR viability with doxorubicin, CellTiter-Glo luminescence; at 10 µM; active compounds read high
[4] = viability of HCT116 without oncogenic beta-catenin – human colon tumor cells, pilot screen (AID 823); conditions: HCT116 beta-catenin knockout viability, CellTiter-Glo, 60 h; at 10 µM; active compounds read low;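 further: 0% = wells killed by 20 µM Hyamine and 100% = untreated DMSO cell wells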
[5] = viability of PTEN-null HCT116 cells – cell-based, HCT116 clonal line, CellTiter-Glo, pilot screen (AID 824;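 active means viability at or below 27.92% in each of two runs, the all-compound median minus 4 SD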;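 further: 0% = 20 µM Hyamine control and 100% = vehicle cell control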); conditions: HCT116 PTEN-deleted viability, 60 h, at 10 µM, active compounds read low
[6] = RAM pathway blockade in budding yeast – dse1pr::URA3 reporter, 5-FOA selection, pilot screen (AID 869;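 active means inhibition over a set limit, the all-compound mean plus 3 SD, in both replicate runs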;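 further: 0% = DMSO wells with no growth and 100% = 10 µM 1-NA-PP1 with full growth; RAM network block rescues cells from 5-FOA so hits raise OD615 growth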); conditions: S. cerevisiae dse1pr::URA3 5-FOA growth, OD615, 2 d; at 10 µM; active compounds read high; strain carries analog-sensitive mutant Cbk1 kinase
[7] = RAM signaling pathway blockade in yeast – S. cerevisiae, Pdr1DBD-CYC8 efflux-inhibited sensitized strain, primary screen (AID 1298;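 active means RAM network inhibition above 8.4% in each of two replicates, 3 SD over the compound average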;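 further: 0% = DMSO untreated cells without growth and 100% = 10 µM 1-NA-PP1 full growth; higher means more yeast growth rescued from 5-FOA killing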); conditions: S. cerevisiae cbk1-as DSE1-URA3 strain, 5-FOA growth OD615, 2 d; at 50 µM; active compounds read high

CC(C)(C)NC(=O)C1CCCN(S(=O)(=O)c2cccc3cccnc23)C1 (stereo unspecified)
inactive: growth inhibition [1] -5.03% | growth inhibition [2] 3.88% | viability increase [3] -2.62% | viability [4] 103% | viability [5] 96.1% | inhibition [6] 1.6% | RAM network inhibition [7] 0.52%

COc1ccc(N2CCN(C(=O)C(Cc3ccccc3)n3cccc3)CC2)cc1 (stereo unspecified)
inactive: growth inhibition [1] -14.4% | growth inhibition [2] -6.94% | viability increase [3] -2.94% | viability [4] 84.9% | viability [5] 82.6% | inhibition [6] 1.7% | RAM network inhibition [7] 6.88%

CCCn1c(CN2CCCCC2CC)nc2c1c(=O)n(C)c(=O)n2C (stereo unspecified)
inactive: growth inhibition [1] -3.98% | growth inhibition [2] -17.3% | viability increase [3] 0.61% | viability [4] 93.9% | viability [5] 90.4% | inhibition [6] 0.045% | RAM network inhibition [7] 4.81%

O=C(NCCc1ccccc1)c1ccc2c(c1)N(Cc1ccccc1)C(=O)CS2=O (stereo unspecified)
inactive: growth inhibition [1] 0.9% | growth inhibition [2] -2.98% | viability increase [3] 0.8% | viability [4] 96.3% | viability [5] 88.7% | inhibition [6] 0.2% | RAM network inhibition [7] 3.6%

C=CCOC(=O)C1=C(C)NC(=O)NC1c1ccc(Cl)cc1 (stereo unspecified)
inactive: growth inhibition [1] -3.88% | growth inhibition [2] -3.15% | viability increase [3] 0.95% | viability [4] 102% | viability [5] 88.2% | inhibition [6] -0.115% | RAM network inhibition [7] 2.31%

Cn1c(Cn2c(=O)sc3ccccc32)nnc1SCc1cccc(F)c1
inactive: growth inhibition [1] -7.92% | growth inhibition [2] 2.12% | viability increase [3] -0.5% | viability [4] 71.1% | viability [5] 69.7% | inhibition [6] 3.43% | RAM network inhibition [7] 7.87%

COc1ccc(N)cc1C#N
inactive: growth inhibition [1] -7.31% | growth inhibition [2] -5.58% | viability increase [3] -3.17% | viability [4] 98.5% | viability [5] 93.6% | inhibition [6] 1.06% | RAM network inhibition [7] 1.63%

CCCc1cc(C(=O)Nc2sc3c(c2C(=O)OCC)CCCC3)no1
inactive: growth inhibition [1] -19% | growth inhibition [2] -10.2% | viability increase [3] 1.82% | viability [4] 104% | viability [5] 99.5% | inhibition [6] 3.09% | RAM network inhibition [7] 3.28%

CCCn1c(-c2ccc(OC)cc2)nc2ccccc21
inactive: growth inhibition [1] -16.6% | growth inhibition [2] -12.9% | viability increase [3] -0.51% | viability [4] 74.4% | viability [5] 71.9% | inhibition [6] 2.18% | RAM network inhibition [7] 7.97%

Cc1ccc(C)c(N2CCN(C(=O)CCS(=O)(=O)c3cccc4nonc34)CC2)c1
inactive: growth inhibition [1] -16.3% | growth inhibition [2] -12.5% | viability increase [3] -5.38% | viability [4] 88.8% | viability [5] 91.8% | inhibition [6] 1.31% | RAM network inhibition [7] 6.07%

COc1ccc(NC(=O)N(CCC(C)C)C(C)c2ccccn2)c(OC)c1 (stereo unspecified)
inactive: growth inhibition [1] -5% | growth inhibition [2] 7.73% | viability increase [3] -3.52% | viability [4] 79.2% | viability [5] 85.6% | inhibition [6] 1.11% | RAM network inhibition [7] 3.79%

Cc1occc1C(=O)NCc1ccc2c(c1)OCO2
inactive: growth inhibition [1] -7.06% | growth inhibition [2] 3.86% | viability increase [3] 0.84% | viability [4] 101% | viability [5] 99.2% | inhibition [6] 1.78% | RAM network inhibition [7] 1.93%

C=CCc1c(C)nc(SCc2nc3ccccc3c(=O)[nH]2)[nH]c1=O
inactive: growth inhibition [1] 3.73% | growth inhibition [2] 15.9% | viability increase [3] 0.9% | viability [4] 94.2% | viability [5] 96.7% | inhibition [6] 0.91% | RAM network inhibition [7] 1.65%

COc1ccc(N2C(=O)CCC(C(=O)NCc3ccccn3)C2c2ccc(OC)c(OC)c2)cc1 (stereo unspecified)
inactive: growth inhibition [1] -3.9% | growth inhibition [2] 6.09% | viability increase [3] -1.53% | viability [4] 98.3% | viability [5] 100% | inhibition [6] 1.01% | RAM network inhibition [7] -0.31%

COc1ccccc1N1CSC2=C(C#N)C(c3ccc(SC)cc3)CC(=O)N2C1 (stereo unspecified)
inactive: growth inhibition [1] -1.16% | growth inhibition [2] 15.8% | viability increase [3] -5.15% | viability [4] 102% | viability [5] 94.7% | inhibition [6] 1.7% | RAM network inhibition [7] 3.52%

O=C(Nc1ccccc1C(=O)NCc1ccco1)c1ccccc1
inactive: growth inhibition [1] -21.8% | growth inhibition [2] -6.89% | viability increase [3] -3.16% | viability [4] 100% | viability [5] 90.5% | inhibition [6] 1.55% | RAM network inhibition [7] 8.28%

O=C1CN(C(=O)COC(=O)C2CC(=O)N(Cc3ccco3)C2)c2ccccc2N1 (stereo unspecified)
inactive: growth inhibition [1] -12% | growth inhibition [2] -16.7% | viability increase [3] -2.08% | viability [4] 102% | viability [5] 104% | inhibition [6] 1.06% | RAM network inhibition [7] 4.09%

O=C(CSc1ccc2c(c1)OCCO2)NC(=O)NC1CCCC1
inactive: growth inhibition [1] -2.04% | growth inhibition [2] 2.58% | viability increase [3] -1.38% | viability [4] 87.7% | viability [5] 91.3% | inhibition [6] 0.535% | RAM network inhibition [7] -1.28%
